From PMC4607264 (Developmental and comparative immunology, 2014)
Converted amounts (≈) assume the structure as drawn.

Biological target: DlRBL (Dicentrarchus labrax rhamnose-binding lectin) (Dicentrarchus labrax, UniProt A0A8P4K6Y8)
Assay: inhibition of hemagglutination of rabbit erythrocytes by purified lectin
Type: biochemical
Settings: TBS pH 7.4, 5 mM CaCl2; 1% rabbit erythrocytes
Method in brief: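 Purified lectin (250 μg/ml stock, dialysed in TBS) was serially 2-fold diluted in TBS with 0.1% gelatin. Inhibitor series of monosaccharides, disaccharides and yeast mannan were used at decreasing concentrations starting from 100 mM. Rabbit erythrocytes were washed three times in PBS and suspended at 1% in TBS-gelatin, then added in equal volume. Agglutination was scored after 1 h at 37°C.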

Minimum inhibitory concentration: 70.0 mM (≈ 12.6 mg/mL)
Structure (SMILES): OC[C@H]1OC(O)[C@H](O)[C@@H](O)[C@H]1O (stereo partly drawn) [D-galactose]
